Measured values from ChEMBL document CHEMBL1795215, “Design, synthesis and biological assessment of novel N-substituted 3-(phthalimidin-2-yl)-2,6-dioxopiperidines and 3-substituted 2,6-dioxopiperidines for TNF-α inhibitory activity” (Bioorg Med Chem, 2011).

Tests used:
[1] = Toxicity against mouse RAW264.7 cells assessed as cell viability at 30 uM by Cell titer 96 squeous one solution cell proliferation assay untreated control; assay type: cell-based; details: read-out: Activity
Procedure, shortened: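 Viability of RAW 264.7 cells given 30 μM compound with LPS was read by CellTiter 96 Aqueous One tetrazolium dye formation, with absorbance at 490 nm. Results are % change in O.D. versus the appropriate control, mean ± S.E.M., n = 3, with Student's t-test (P<0.05 significant).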

[2] = system: RAW264.7; assay: Inhibition of LPS-induced TNFalpha production in mouse RAW264.7 cells assessed as TNFalph activity at 30 uM by ELISA relative to untreated control; assay type: functional; parameters: scale not given: the % may be the effect or the level left
Procedure, shortened: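 RAW 264.7 cells were cultured and exposed to compound at 30 μM together with LPS. TNF-α protein in the culture medium was quantified by a mouse TNF-α-specific ELISA and expressed as % of the appropriate control. Values are mean ± S.E.M., n = 3, with Student's t-test (P<0.05 significant).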

[3] = system: RAW264.7; assay: Inhibition of LPS-induced TNFalpha production in mouse RAW264.7 cells assessed as TNFalph activity at 30 uM by ELISA relative to thalidomide; assay type: functional
Procedure, shortened: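 LPS-stimulated RAW 264.7 cells were treated at 30 μM, and TNF-α in the medium was measured by mouse TNF-α ELISA as % of vehicle control (n = 3). Fold activity relative to thalidomide = (100 − compound TNF-α % control)/(100 − thalidomide TNF-α % control).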

For `O=C1CCC(N2Cc3ccccc3C2=O)C(=O)N1CSC(=S)NC1CCCCC1` (stereo unspecified), the viability at 30 µM [1] was 103%, the Activity [2] was 55% and the “fold change (FC)” value [3] was 45.

For `O=C1CCC(N2Cc3ccccc3C2=O)C(=O)N1CSC(=S)N1CCCCC1` (stereo unspecified), the viability at 30 µM [1] was 112%, the Activity [2] was 96% and the “fold change (FC)” value [3] was 4.

With `O=C1CCCC(=O)N1CN1C(=O)CCC(N2Cc3ccccc3C2=O)C1=O` (stereo unspecified) the viability at 30 µM [1] was 102%, the Activity [2] was 79% and the “fold change (FC)” value [3] was 21.

In the case of `O=C1CCC(N2Cc3ccccc3C2=O)C(=O)N1CN1C(=S)CCCC1=S` (stereo unspecified), the viability at 30 µM [1] is reported as 94%, the Activity [2] is reported as 63% and the “fold change (FC)” value [3] is reported as 37.

In the case of `O=C1CCC(N2Cc3ccccc3C2=O)C(=O)N1CN1C(=O)c2ccccc2C1=O` (stereo unspecified), the viability at 30 µM [1] is reported as 98%, the Activity [2] is reported as 88% and the “fold change (FC)” value [3] is reported as 12.

With `O=C1CCC(N2Cc3ccccc3C2=O)C(=O)N1CN1C(=S)c2ccccc2C1=S` (stereo unspecified) the viability at 30 µM [1] was 82%, the Activity [2] was 52% and the “fold change (FC)” value [3] was 48.

For `O=C1CCC(N2S(=O)(=O)c3ccccc3S2(=O)=O)C(=O)N1` (stereo unspecified), the viability at 30 µM [1] was 109%, the Activity [2] was 55% and the “fold change (FC)” value [3] was 45.

In the case of `N=C1N/C(=N\C2CCC(=O)NC2=O)c2ccccc21` (stereo unspecified), the viability at 30 µM [1] is reported as 116%, the Activity [2] is reported as 61% and the “fold change (FC)” value [3] is reported as 39.

In the case of `N=C1c2ccccc2C(=O)N1C1CCC(=O)NC1=O` (stereo unspecified), the viability at 30 µM [1] is reported as 84%, the Activity [2] is reported as 67% and the “fold change (FC)” value [3] is reported as 33.

In the case of `O=C1CCC(N2C(=O)c3cccnc3C2=O)C(=O)N1` (stereo unspecified), the viability at 30 µM [1] is reported as 95%, the Activity [2] is reported as 104% and the “fold change (FC)” value [3] is reported as -4.

With `O=C1CCC(N2C(=O)c3ccncc3C2=O)C(=O)N1` (stereo unspecified) the viability at 30 µM [1] was 96%, the Activity [2] was 96% and the “fold change (FC)” value [3] was 4.

Work on `Nc1cccc2c1CN(C1CCC(=O)NC1=O)C2=O` (stereo unspecified) [LENALIDOMIDE] yielded a viability at 30 µM [1] of 106%, an Activity [2] of 109% and a fold change (FC) [3] of -9.
